According to ChEMBL document CHEMBL4480390, “Cink4T, a quinazolinone-based dual inhibitor of Cdk4 and tubulin polymerization, identified via ligand-based virtual screening, for efficient anticancer therapy” (Eur J Med Chem, 2019):
Calls of active or inactive are those of the source. The calls are words filed in the database; no cut-off is given here.

Experiments:
[1] = target: Cyclin-dependent kinase 1/cyclin B1 (Homo sapiens, UniProt P06493); experiment: Inhibition of recombinant human N-terminal GST/His6-tagged CDK1 (M1 to M297 residues)/CyclinB1 (M1 to V433 residues) expressed in Sf9 insect cells using RBCTF as substrate measured after 1 hr by ADP-glo luminescence assay
Cytochrome P450 1B1 = target: T1, Cytochrome P450 1B1 (Homo sapiens, UniProt Q16678); experiment: Inhibition of recombinant human CYP1B1 expressed in baker's yeast-derived microsomes using 7-ethoxyresorufin as substrate by fluorescence assay
T1 sequence (Q16678 whole entry): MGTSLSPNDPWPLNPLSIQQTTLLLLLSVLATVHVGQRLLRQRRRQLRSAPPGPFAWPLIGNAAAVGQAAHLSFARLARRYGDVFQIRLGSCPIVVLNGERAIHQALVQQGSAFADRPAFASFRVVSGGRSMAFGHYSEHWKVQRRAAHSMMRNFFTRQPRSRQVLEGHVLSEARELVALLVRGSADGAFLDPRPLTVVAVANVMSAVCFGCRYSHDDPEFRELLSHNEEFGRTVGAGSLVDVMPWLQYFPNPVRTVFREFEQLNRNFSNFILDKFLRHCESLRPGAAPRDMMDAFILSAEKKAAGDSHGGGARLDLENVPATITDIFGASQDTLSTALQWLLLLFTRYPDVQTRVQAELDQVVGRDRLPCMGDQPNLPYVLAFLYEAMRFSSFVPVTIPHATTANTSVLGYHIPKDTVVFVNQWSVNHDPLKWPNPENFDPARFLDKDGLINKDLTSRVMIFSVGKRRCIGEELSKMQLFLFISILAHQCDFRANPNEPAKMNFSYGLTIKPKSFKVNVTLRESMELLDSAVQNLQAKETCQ

[2] = target: Cyclin-dependent kinase 4/cyclin D1 (Homo sapiens) (UniProt P11802+P24385); experiment: Inhibition of CDK4/cyclin D1 in human T47D cells assessed as reduction in phosphorylation of pRb at Ser780 residues at 0.75 to 1.5 uM measured after 18 hrs by Western blot analysis; type: cell-based
Outline: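 T47D cells left untreated or treated 18 h at 0.75 or 1.5 µM. Western blots probed with phospho-specific pRb antibodies (Ser780, Ser795, Ser807/811) and a total-pRb antibody; HRP-conjugated secondary for detection.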

T47D = experiment: Cell cycle arrest in human T47D cells assessed as accumulation at G0/G1 phase at 1.5 uM treated 18 hrs post serum-starvation measured after 18 hrs in presence of fresh medium containing FBS by propidium iodide staining based flow cytometry (reference value: 60.3%); type: functional
A549 [3] = experiment: Cell cycle arrest in human A549 cells assessed as accumulation at G0/G1 phase at 0.8 uM treated 32 hrs post mimosine addition measured after 18 hrs in presence of fresh medium by propidium iodide staining based flow cytometry (reference value: 58%); type: functional
A549 [4] = experiment: Cell cycle arrest in human A549 cells assessed as accumulation at G0/G1 phase at 1.6 uM treated 32 hrs post mimosine addition measured after 18 hrs in presence of fresh medium by propidium iodide staining based flow cytometry (reference value: 58%); type: functional
A549 [5] = experiment: cells; conditions: Homo sapiens, A549, 72 h

O=C(COc1ccc(-c2nc3ccccc3c(=O)[nH]2)cc1)Nc1cccc(Cl)c1
IC50 [1]: > 50 µM | IC50 (Cytochrome P450 1B1): > 5 µM | inhibition [2]: Active | Activity (T47D): 68.1% | Activity (A549 [3]): 36% | Activity (A549 [4]): 12% | EC50 (A549 [5]): 0.8 µM
